The results in this text go back to ChEMBL document CHEMBL3102810, “Alkylamino derivatives of pyrazinamide: synthesis and antimycobacterial evaluation” (Bioorg Med Chem Lett, 2014).

SMILES strings stand for the structures. pIC50: −log10 of the molar value. Values after ≈ are worked out from the molar mass of the structure shown. Active and inactive are the calls of the source. The calls are words filed in the database; no cut-off is given here.

One data set relates to Pseudomonas aeruginosa. As to the kind of experiment: Antibacterial activity against Pseudomonas aeruginosa CCM 1961 after 24 to 48 hrs by microdilution broth method. In kind it is functional, organism-based. The method, boiled down: (§1)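 Antibacterial screen with compound concentrations up to a highest level of 500 µM. Results expressed as MIC in µM.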
Data set [1] concerns Mycobacterium tuberculosis. The data set can be described thus: Antimycobacterial activity against Mycobacterium tuberculosis H37Rv CNCTC My 331/88 after 5 days by microplate alamar blue assay. The format is functional. Particulars: H37Rv CNCTC My 331/88, 120 h. The method, boiled down:
(§2)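 Microplate alamar blue assay run at pH 5.6, using conditions optimized for pyrazinamide. Strains came from the Czech National Collection of Type Cultures. MIC was read in µg/mL and converted to µM using molecular weight.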

A further data set relates to Nakaseomyces glabratus. As to the kind of experiment: Antifungal activity against Candida glabrata 20/I after 72 to 120 hrs by microdilution broth method. In kind it is functional, organism-based. In general terms: Dilution methods test growth across graded concentrations, often in twofold steps.
A further data set relates to Pichia kudriavzevii. As to the kind of experiment: Antifungal activity against Candida krusei E28 after 72 to 120 hrs by microdilution broth method. The format is functional, organism-based.
A further data set concerns Candida albicans. The data set can be described thus: Antifungal activity against Candida albicans ATCC 44859 after 72 to 120 hrs by microdilution broth method. The format is functional, organism-based.
Data set [2] relates to Trichophyton mentagrophytes. As to the kind of experiment: Antifungal activity against Trichophyton mentagrophytes after 72 to 120 hrs by microdilution broth method. The format is functional, organism-based.
In data set [3] the test system is Staphylococcus epidermidis. As to the kind of experiment: Antibacterial activity against Staphylococcus epidermidis H 6966/08 after 24 hrs by microdilution broth method. The format is functional. Particulars: H 6966/08, 24 h. The method, boiled down:
as §1

In the next data set the test system is Escherichia coli. The data set can be described thus: Antibacterial activity against Escherichia coli CCM 4517 after 24 to 48 hrs by microdilution broth method. The format is functional, organism-based. The method, boiled down:
as §1

Data set [4] is described as follows: Lipophilicity, log K of the compound by HPLC analysis. In kind it is physicochemical.
The test system of another data set is Trichosporon asahii. The data set can be described thus: Antifungal activity against Trichosporon asahii 1188 after 72 to 120 hrs by microdilution broth method. In kind it is functional, organism-based.
In the next data set the test system is Staphylococcus aureus. As to the kind of experiment: Antibacterial activity against Staphylococcus aureus CCM 4516/08 after 24 to 48 hrs by microdilution broth method. The format is functional, organism-based. The method, boiled down:
as §1

In another data set the test system is Lichtheimia corymbifera. As to the kind of experiment: Antifungal activity against Absidia corymbifera 272 after 72 to 120 hrs by microdilution broth method. The format is functional, organism-based.
A further data set relates to Aspergillus fumigatus. The data set can be described thus: Antifungal activity against Aspergillus fumigatus 231 after 72 to 120 hrs by microdilution broth method. In kind it is functional, organism-based.
The test system of another data set is Enterococcus sp. The data set can be described thus: Antibacterial activity against Enterococcus sp. J 14365/08 after 24 to 48 hrs by microdilution broth method. In kind it is functional, organism-based. The procedure, abridged: as §1
The test system of data set [5] is Trichophyton mentagrophytes. The data set can be described thus: Antifungal activity against Trichophyton mentagrophytes 445 after 72 to 120 hrs by microdilution broth method. The format is functional, organism-based.
Data set [6] deals with Staphylococcus epidermidis. The data set can be described thus: Antibacterial activity against Staphylococcus epidermidis H 6966/08 after 48 hrs by microdilution broth method. In kind it is functional. Particulars: for MIC95: H 6966/08, 48 h. The procedure, abridged:
as §1

The test system of data set [7] is Klebsiella pneumoniae. The data set can be described thus: Antibacterial activity against ESBL positive Klebsiella pneumoniae J 14368/08 after 24 to 48 hrs by microdilution broth method. In kind it is functional, organism-based. The procedure, abridged:
as §1

Data set [8] deals with Staphylococcus epidermidis. The data set can be described thus: Antibacterial activity against methicillin-resistant Staphylococcus epidermidis H 5996/08 after 24 to 48 hrs by microdilution broth method. In kind it is functional, organism-based.
A further data set has as its system Candida tropicalis. The data set can be described thus: Antifungal activity against Candida tropicalis 156 after 72 to 120 hrs by microdilution broth method. The format is functional, organism-based.
For data set [9], the system named is Mycobacterium avium. The data set can be described thus: Antimycobacterial activity against pyrazinamide-resistant Mycobacterium avium CNCTC My 152/73 after 5 days by microplate alamar blue assay. Particulars: CNCTC My 152/73, 120 h. The format is functional. The procedure, abridged:
as §2
For orientation: Resazurin is reduced to fluorescent resorufin, in cell work by metabolically active cells.

The next data set relates to Mycobacterium kansasii. The data set can be described thus: Antimycobacterial activity against pyrazinamide-resistant Mycobacterium kansasii CNCTC My 235/80 after 5 days by microplate alamar blue assay. In kind it is functional. Particulars: CNCTC My 235/80, 120 h. The method, boiled down:
as §2

Data set [10] relates to Klebsiella pneumoniae. The data set can be described thus: Antibacterial activity against Klebsiella pneumoniae D 11750/08 after 24 to 48 hrs by microdilution broth method. In kind it is functional, organism-based. The method, boiled down: as §1
The subject of data set [11] is Mycobacterium avium. The data set can be described thus: Antimycobacterial activity against pyrazinamide-resistant Mycobacterium avium CNCTC My 80/72 after 5 days by microplate alamar blue assay. The format is functional. Particulars: CNCTC My 80/72, 120 h. The procedure, abridged: as §2
Data set [12] concerns Staphylococcus epidermidis. As to the kind of experiment: Antibacterial activity against Staphylococcus epidermidis H 6966/08 up to 500 uM after 24 to 48 hrs by microdilution broth method. In kind it is functional, organism-based. The procedure, abridged:
as §1

A short description of data set [13]: Selectivity index, ratio of IC50 for human HepG2 cells to MIC for Mycobacterium tuberculosis H37Rv CNCTC My 331/88. In kind it is toxicity, cell-based. Particulars: read-out: Selectivity Index. The procedure, abridged: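 HepG2 human liver cell viability was measured by a colorimetric tetrazolium-reduction assay, and IC50 was derived from the toxicity curves. MIC against M. tuberculosis H37Rv came from the alamar blue microplate assay at pH 5.6. SI = IC50/MIC, both in molar units.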

The next data set relates to HepG2. As to the kind of experiment: Cytotoxicity against human HepG2 cells after 24 hrs. In kind it is cell-based. Particulars: HepG2, 24 h. The method, boiled down: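 HepG2 human liver cells; loss of viability measured by a colorimetric tetrazolium-reduction assay. IC50 derived from the toxicity curves. Where limited solubility in the culture medium capped the tested concentration, only an estimate of the toxic concentration was given.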

With `CCCCCCNc1cncc(C(N)=O)n1`, the result (in the data set with Pseudomonas aeruginosa; with Nakaseomyces glabratus; in the data set with Pichia kudriavzevii; in the data set on Candida albicans; in [2]; in the data set with Escherichia coli) was inactive. Further, the outcome (with Trichosporon asahii; in the data set on Staphylococcus aureus; in the data set on Lichtheimia corymbifera; with Aspergillus fumigatus; in the data set on Enterococcus sp.; in [5]) was inactive. The result (in the data set with Klebsiella pneumoniae [7]; in data set [8]; in the data set with Candida tropicalis; in the data set on Klebsiella pneumoniae [10]) was inactive. Moreover, the MIC in [1] was 100 µg/mL; against Mycobacterium avium [9], more than 100 µg/mL; against Mycobacterium kansasii, more than 100 µg/mL; against Mycobacterium avium [11], more than 100 µg/mL. Also, the MIC95 in data set [3] was 62.5 µM (≈ 13.9 µg/mL); in data set [6], 125 µM (≈ 27.8 µg/mL). Also, in [4], the “log K” value worked out at 0.2051.

`O=C(O)c1cn(C2CC2)c2cc(N3CCNCC3)c(F)cc2c1=O` [CIPROFLOXACIN]: the MIC95 in [3] and in [6] was 250 µM (≈ 82.8 µg/mL) in each case.

On to `CCCCCCCCNc1cncc(C(N)=O)n1`, for which the result (with Pseudomonas aeruginosa; with Nakaseomyces glabratus; in the data set with Pichia kudriavzevii; in the data set on Candida albicans; in data set [12]; in data set [2]) was inactive. In addition, the outcome in the data set with Escherichia coli, in the data set with Trichosporon asahii, in the data set on Staphylococcus aureus, in the data set with Lichtheimia corymbifera, in the data set with Aspergillus fumigatus and with Enterococcus sp. was inactive. Besides, the result (in [5]; in data set [6]; in the data set with Klebsiella pneumoniae [7]; in data set [8]; in the data set on Candida tropicalis; in the data set with Klebsiella pneumoniae [10]) was inactive. Also, the MIC came out at 6 µM in data set [1], 100 µM against Mycobacterium avium [9], 100 µM in the data set on Mycobacterium kansasii and 100 µM in the data set with Mycobacterium avium [11]. Further, the selectivity ratio in data set [13] stood at 25.8. Also, in [4], the “log K” value was found to be 0.6514. Besides, the pIC50 with HepG2 is 3.79.

As to `CC1(C)S[C@@H]2[C@H](NC(=O)Cc3ccccc3)C(=O)N2[C@H]1C(=O)O` [PENICILLIN G], the MIC95 in [3] came to 125 µM (≈ 41.8 µg/mL); in data set [6], 250 µM (≈ 83.6 µg/mL).

As to `NC(=O)c1cncc(Cl)n1`, the result (with Pseudomonas aeruginosa; in the data set with Nakaseomyces glabratus; in the data set on Pichia kudriavzevii; in the data set on Candida albicans; in data set [12]; in data set [2]) was inactive. Further, the outcome in the data set on Escherichia coli, with Trichosporon asahii, with Staphylococcus aureus, in the data set on Lichtheimia corymbifera, with Aspergillus fumigatus and in the data set on Enterococcus sp. was inactive. For the same compound, the outcome (in data set [5]; in [6]; in the data set on Klebsiella pneumoniae [7]; in data set [8]; in the data set with Candida tropicalis; with Klebsiella pneumoniae [10]) was inactive. Moreover, the MIC in [1] was 635 µM; in the data set with Mycobacterium avium [9] it was more than 100 µg/mL; in the data set on Mycobacterium kansasii, more than 100 µg/mL; with Mycobacterium avium [11] it was more than 100 µg/mL. Moreover, the selectivity ratio in [13] turned out to be 5.5. For the same compound, the “log K” value in data set [4] is listed as -0.4165. In addition, the pIC50 with HepG2 is 2.46.

Turning to `NC[C@@H]1O[C@H](O[C@H]2[C@@H](O)[C@H](O[C@@H]3[C@@H](O)[C@H](N)C[C@H](N)[C@H]3O[C@H]3O[C@H](CN)[C@@H](O)[C@H](O)[C@H]3N)O[C@@H]2CO)[C@H](N)[C@@H](O)[C@@H]1O` [FRAMYCETIN], the MIC95 in [3] is 7.81 µM (≈ 4.8 µg/mL); in data set [6], 15.6 µM (≈ 9.6 µg/mL).

For orientation: MIC means the lowest concentration found to suppress growth. A higher MIC goes with a need for much substance. What is called pIC50 is the negative decadic logarithm of the IC50, by convention in mol/L.
